Measured values taken from paper PMC4075068 (Bioorganic & medicinal chemistry letters, 2014).

What was measured:
[1] = tier 1 DMPK panel; type: in vitro ADME; conditions: compared with 10b
[2] = target: rat mGlu2 (Rattus norvegicus, UniProt P31421); type: cell-based
Outline: (§1)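 Kinetic plate-based calcium fluorescence readout in cells expressing mGlu2 or mGlu3. For IC50, the test compound was titrated from 1 nM upward against an EC76 of glutamate at mGlu2 or an EC87 at mGlu3. For mechanism, the test compound was held at several fixed concentrations while glutamate was titrated from 1 nM upward, and shifts in the glutamate curve were assessed. Three independent experiments.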

[3] = target: rat mGlu3 (Rattus norvegicus, UniProt P31422); type: cell-based
Outline: as §1

[4] = target: mGlu2 (Rattus norvegicus, UniProt P31421); test: mGlu family selectivity screen, fold-shift of glutamate response; type: cell-based; conditions: 10 μM
[5] = target: mGlu3 (Rattus norvegicus, UniProt P31422); test: as above; type: cell-based; conditions: 10 μM
[6] = tested on: the other mGlus; test: mGlu family selectivity screen, fold-shift of glutamate response; type: cell-based; conditions: 10 μM
Outline: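 Fold-shift of glutamate-evoked signaling measured at group I and group III mGlu receptors. Group I receptors read out by calcium response; group III receptors read out by GIRK response.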

[7] = predicted hepatic clearance, rat; type: in vitro ADME
[8] = predicted hepatic clearance, human; type: in vitro ADME
[9] = fixed concentrations against glutamate 1 nM – 30 μM

Sequence of rat mGlu2 (P31421 19-872): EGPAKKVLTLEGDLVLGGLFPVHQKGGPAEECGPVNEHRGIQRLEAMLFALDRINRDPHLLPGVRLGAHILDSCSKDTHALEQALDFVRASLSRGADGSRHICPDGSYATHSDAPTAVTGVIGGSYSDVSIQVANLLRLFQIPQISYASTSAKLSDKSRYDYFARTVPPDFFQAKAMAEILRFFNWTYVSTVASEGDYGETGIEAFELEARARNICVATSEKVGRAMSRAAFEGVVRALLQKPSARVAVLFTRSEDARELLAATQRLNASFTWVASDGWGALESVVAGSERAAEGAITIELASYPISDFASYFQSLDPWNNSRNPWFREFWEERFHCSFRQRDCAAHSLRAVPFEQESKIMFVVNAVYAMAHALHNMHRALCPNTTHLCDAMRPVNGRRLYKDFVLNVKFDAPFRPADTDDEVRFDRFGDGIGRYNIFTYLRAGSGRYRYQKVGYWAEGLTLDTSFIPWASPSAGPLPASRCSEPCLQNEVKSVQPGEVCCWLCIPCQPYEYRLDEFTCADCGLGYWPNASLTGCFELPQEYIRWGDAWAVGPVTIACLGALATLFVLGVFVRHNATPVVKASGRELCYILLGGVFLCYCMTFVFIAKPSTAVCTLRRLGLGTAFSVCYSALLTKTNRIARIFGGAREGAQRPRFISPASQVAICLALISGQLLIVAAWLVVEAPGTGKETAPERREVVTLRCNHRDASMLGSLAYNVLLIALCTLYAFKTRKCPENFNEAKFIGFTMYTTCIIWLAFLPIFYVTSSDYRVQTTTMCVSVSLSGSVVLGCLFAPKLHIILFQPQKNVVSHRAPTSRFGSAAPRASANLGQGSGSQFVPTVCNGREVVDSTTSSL
Sequence of rat mGlu3 (P31422 23-879): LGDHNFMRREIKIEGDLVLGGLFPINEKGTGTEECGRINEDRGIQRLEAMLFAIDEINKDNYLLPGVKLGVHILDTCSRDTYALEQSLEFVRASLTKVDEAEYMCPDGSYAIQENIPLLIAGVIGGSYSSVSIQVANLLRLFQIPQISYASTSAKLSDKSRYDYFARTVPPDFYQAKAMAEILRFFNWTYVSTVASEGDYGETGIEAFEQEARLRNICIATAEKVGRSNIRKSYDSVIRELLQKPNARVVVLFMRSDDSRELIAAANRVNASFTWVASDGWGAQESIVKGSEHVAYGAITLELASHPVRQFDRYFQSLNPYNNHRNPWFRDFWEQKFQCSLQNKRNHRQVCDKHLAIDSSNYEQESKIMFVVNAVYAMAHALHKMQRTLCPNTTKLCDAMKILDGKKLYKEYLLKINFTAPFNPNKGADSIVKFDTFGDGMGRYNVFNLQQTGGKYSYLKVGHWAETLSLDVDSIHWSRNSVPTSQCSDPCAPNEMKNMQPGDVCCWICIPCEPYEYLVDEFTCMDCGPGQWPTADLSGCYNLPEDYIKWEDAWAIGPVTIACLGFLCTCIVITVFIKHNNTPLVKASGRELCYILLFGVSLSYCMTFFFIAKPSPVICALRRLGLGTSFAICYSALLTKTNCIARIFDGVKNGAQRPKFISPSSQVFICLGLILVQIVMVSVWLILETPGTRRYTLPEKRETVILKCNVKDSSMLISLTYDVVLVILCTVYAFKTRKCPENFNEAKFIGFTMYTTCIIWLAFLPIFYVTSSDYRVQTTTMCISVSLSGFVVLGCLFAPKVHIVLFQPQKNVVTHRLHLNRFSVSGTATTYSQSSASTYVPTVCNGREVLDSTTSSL
Sequence of mGlu2 (P31421 19-872): as the sequence (P31421 19-872) above
Sequence of mGlu3 (P31422 23-879): as the sequence (P31422 23-879) above

SMILES | DMPK properties [1] | increase in potency at mGlu2 compared to 7d [2] [fold] | mechanism of action at mGlu2 (progressive fold-shift of glutamate response) [2, 9] | increase in potency at mGlu3 compared to 7d [3] | mechanism of action at mGlu3 (progressive fold-shift of glutamate response) [3, 9] | effect on glutamate response at mGlu2 [4] | effect on glutamate response at mGlu3 [5] | effect on responses of the other mGlus to glutamate [6] | predicted clearance CLhep, rat [7] [mL/min/kg] | predicted clearance CLhep, human [8] [mL/min/kg]
Cn1c(=O)c2ccc(-c3cccnc3)cc2n2nc(-c3ccc(F)cc3)cc12 [7ab] | similarly poor DMPK properties |  |  |  |  |  |  |  |  | 
Cn1c(=O)c2ccc(-c3cncnc3)cc2n2nc(-c3ccccc3)cc12 [10b, 4-methyl-2-phenyl-8-(pyrimidin-5-yl)pyrazolo[1,5-a]quinazolin-5(4H)-one] |  | ~3.5 | acting as a NAM | over 2 fold | acting as a NAM | completely blocked the glutamate response | completely blocked the glutamate response | did not alter the responses | 54.7 | 18.7
